# Test system: HEK-293T
# Test: Multiplex assay against HEK293T;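 as to Population Tubulin-Different-Phenotype (%): share of the cells with healthy nuclei that show this phenotype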
# Assay type: toxicity, cell-based
# Conditions: human
# Procedure, shortened: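 Cells stained live at seeding with Hoechst33342, BioTracker Green Microtubule Cytoskeleton Dye, MitoTracker Red and Annexin V Alexa Fluor 680 were imaged on a CQ1 microscope at 37°C and 5% CO2 after compound addition. Their classification by CellPathfinder machine-learning gating ran from Hoechst high-intensity objects versus normal cells, to healthy, pyknosed or fragmented nuclei among normal cells, to mitotic or apoptotic among pyknosed cells. Tubulin, mitochondrial-mass and membrane-permeability phenotypes are per cents of healthy-nucleus cells.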
# [1] = 12 h, 1 µM, compound concentration 1 uM, replicate 1
# [2] = 12 h, 1 µM, compound concentration 1 uM, replicate 2
# [3] = 12 h, 10 µM, compound concentration 10 uM, replicate 1
# [4] = 12 h, 10 µM, compound concentration 10 uM, replicate 2
# [5] = 24 h, 1 µM, compound concentration 1 uM, replicate 1
# [6] = 24 h, 1 µM, compound concentration 1 uM, replicate 2
# [7] = 24 h, 10 µM, compound concentration 10 uM, replicate 1
# [8] = 24 h, 10 µM, compound concentration 10 uM, replicate 2
# [9] = 48 h, 1 µM, compound concentration 1 uM, replicate 1
# [10] = 48 h, 1 µM, compound concentration 1 uM, replicate 2
# [11] = 48 h, 10 µM, compound concentration 10 uM, replicate 1
# [12] = 48 h, 10 µM, compound concentration 10 uM, replicate 2
smiles,measurement,setting,value
C=CC(=O)Nc1cccc(C(=O)Nc2ccc(Nc3cc(-c4[nH]c(SC)nc4C)ccn3)cc2)c1,Population Apoptotic (%),[1],48%
same,Population Fragmented Nuclei (%),[1],16%
same,Population Healthy Nuclei (%),[1],29%
same,Population Hoechst High Intensity Objects (%),[1],14%
same,Population Membrane Permeable-Phenotype (%),[1],4%
same,Population Mitochondria Different-Phenotype (%),[1],80%
same,Population Mitotic Cells (%),[1],51%
same,Population Normal (%),[1],85%
same,Population Pyknosed Nuclei (%),[1],54%
same,Population Tubulin-Different-Phenotype (%),[1],54%
same,Total Cell Count,[1],327
same,Population Apoptotic (%),[2],5%
same,Population Fragmented Nuclei (%),[2],7%
same,Population Healthy Nuclei (%),[2],45%
same,Population Hoechst High Intensity Objects (%),[2],5%
same,Population Membrane Permeable-Phenotype (%),[2],2%
same,Population Mitochondria Different-Phenotype (%),[2],24%
same,Population Mitotic Cells (%),[2],94%
same,Population Normal (%),[2],94%
same,Population Pyknosed Nuclei (%),[2],47%
same,Population Tubulin-Different-Phenotype (%),[2],17%
same,Total Cell Count,[2],190
same,Population Apoptotic (%),[3],48%
same,Population Fragmented Nuclei (%),[3],18%
same,Population Healthy Nuclei (%),[3],30%
same,Population Hoechst High Intensity Objects (%),[3],14%
same,Population Membrane Permeable-Phenotype (%),[3],20%
same,Population Mitochondria Different-Phenotype (%),[3],83%
same,Population Mitotic Cells (%),[3],51%
same,Population Normal (%),[3],85%
same,Population Pyknosed Nuclei (%),[3],51%
same,Population Tubulin-Different-Phenotype (%),[3],70%
same,Total Cell Count,[3],210
same,Population Apoptotic (%),[4],29%
same,Population Fragmented Nuclei (%),[4],4%
same,Population Healthy Nuclei (%),[4],29%
same,Population Hoechst High Intensity Objects (%),[4],6%
same,Population Membrane Permeable-Phenotype (%),[4],19%
same,Population Mitochondria Different-Phenotype (%),[4],34%
same,Population Mitotic Cells (%),[4],70%
same,Population Normal (%),[4],93%
same,Population Pyknosed Nuclei (%),[4],65%
same,Population Tubulin-Different-Phenotype (%),[4],82%
same,Total Cell Count,[4],240
same,Population Apoptotic (%),[5],48%
same,Population Fragmented Nuclei (%),[5],15%
same,Population Healthy Nuclei (%),[5],35%
same,Population Hoechst High Intensity Objects (%),[5],17%
same,Population Membrane Permeable-Phenotype (%),[5],3%
same,Population Mitochondria Different-Phenotype (%),[5],58%
same,Population Mitotic Cells (%),[5],51%
same,Population Normal (%),[5],82%
same,Population Pyknosed Nuclei (%),[5],49%
same,Population Tubulin-Different-Phenotype (%),[5],48%
same,Total Cell Count,[5],365
same,Population Apoptotic (%),[6],13%
same,Population Fragmented Nuclei (%),[6],5%
same,Population Healthy Nuclei (%),[6],64%
same,Population Hoechst High Intensity Objects (%),[6],1%
same,Population Membrane Permeable-Phenotype (%),[6],10%
same,Population Mitochondria Different-Phenotype (%),[6],16%
same,Population Mitotic Cells (%),[6],86%
same,Population Normal (%),[6],98%
same,Population Pyknosed Nuclei (%),[6],30%
same,Population Tubulin-Different-Phenotype (%),[6],34%
same,Total Cell Count,[6],227
same,Population Apoptotic (%),[7],48%
same,Population Fragmented Nuclei (%),[7],20%
same,Population Healthy Nuclei (%),[7],40%
same,Population Hoechst High Intensity Objects (%),[7],18%
same,Population Membrane Permeable-Phenotype (%),[7],5%
same,Population Mitochondria Different-Phenotype (%),[7],80%
same,Population Mitotic Cells (%),[7],52%
same,Population Normal (%),[7],81%
same,Population Pyknosed Nuclei (%),[7],39%
same,Population Tubulin-Different-Phenotype (%),[7],72%
same,Total Cell Count,[7],233
same,Population Apoptotic (%),[8],31%
same,Population Fragmented Nuclei (%),[8],5%
same,Population Healthy Nuclei (%),[8],51%
same,Population Hoechst High Intensity Objects (%),[8],5%
same,Population Membrane Permeable-Phenotype (%),[8],19%
same,Population Mitochondria Different-Phenotype (%),[8],34%
same,Population Mitotic Cells (%),[8],68%
same,Population Normal (%),[8],94%
same,Population Pyknosed Nuclei (%),[8],43%
same,Population Tubulin-Different-Phenotype (%),[8],81%
same,Total Cell Count,[8],284
same,Population Apoptotic (%),[9],38%
same,Population Fragmented Nuclei (%),[9],17%
same,Population Healthy Nuclei (%),[9],36%
same,Population Hoechst High Intensity Objects (%),[9],16%
same,Population Membrane Permeable-Phenotype (%),[9],6%
same,Population Mitochondria Different-Phenotype (%),[9],34%
same,Population Mitotic Cells (%),[9],61%
same,Population Normal (%),[9],83%
same,Population Pyknosed Nuclei (%),[9],45%
same,Population Tubulin-Different-Phenotype (%),[9],38%
same,Total Cell Count,[9],393
same,Population Apoptotic (%),[10],12%
same,Population Fragmented Nuclei (%),[10],7%
same,Population Healthy Nuclei (%),[10],78%
same,Population Hoechst High Intensity Objects (%),[10],2%
same,Population Membrane Permeable-Phenotype (%),[10],10%
same,Population Mitochondria Different-Phenotype (%),[10],8%
same,Population Mitotic Cells (%),[10],87%
same,Population Normal (%),[10],97%
same,Population Pyknosed Nuclei (%),[10],13%
same,Population Tubulin-Different-Phenotype (%),[10],26%
same,Total Cell Count,[10],435
same,Population Apoptotic (%),[11],52%
same,Population Fragmented Nuclei (%),[11],15%
same,Population Healthy Nuclei (%),[11],43%
same,Population Hoechst High Intensity Objects (%),[11],14%
same,Population Membrane Permeable-Phenotype (%),[11],4%
same,Population Mitochondria Different-Phenotype (%),[11],54%
same,Population Mitotic Cells (%),[11],47%
same,Population Normal (%),[11],85%
same,Population Pyknosed Nuclei (%),[11],40%
same,Population Tubulin-Different-Phenotype (%),[11],69%
same,Total Cell Count,[11],271
same,Population Apoptotic (%),[12],25%
same,Population Fragmented Nuclei (%),[12],8%
same,Population Healthy Nuclei (%),[12],75%
same,Population Hoechst High Intensity Objects (%),[12],3%
same,Population Membrane Permeable-Phenotype (%),[12],19%
same,Population Mitochondria Different-Phenotype (%),[12],14%
same,Population Mitotic Cells (%),[12],74%
same,Population Normal (%),[12],96%
same,Population Pyknosed Nuclei (%),[12],15%
same,Population Tubulin-Different-Phenotype (%),[12],64%
same,Total Cell Count,[12],503
CC(C)NCC(O)COc1ccc(CCOCC2CC2)cc1.Cl (configuration not stated) [BETAXOLOL HYDROCHLORIDE],Population Apoptotic (%),[1],43%
same,Population Fragmented Nuclei (%),[1],7%
same,Population Healthy Nuclei (%),[1],49%
same,Population Hoechst High Intensity Objects (%),[1],10%
same,Population Membrane Permeable-Phenotype (%),[1],3%
same,Population Mitochondria Different-Phenotype (%),[1],82%
same,Population Mitotic Cells (%),[1],56%
same,Population Normal (%),[1],89%
same,Population Pyknosed Nuclei (%),[1],43%
same,Population Tubulin-Different-Phenotype (%),[1],56%
same,Total Cell Count,[1],343
same,Population Apoptotic (%),[2],12%
same,Population Fragmented Nuclei (%),[2],6%
same,Population Healthy Nuclei (%),[2],43%
same,Population Hoechst High Intensity Objects (%),[2],1%
same,Population Membrane Permeable-Phenotype (%),[2],8%
same,Population Mitochondria Different-Phenotype (%),[2],14%
same,Population Mitotic Cells (%),[2],87%
same,Population Normal (%),[2],98%
same,Population Pyknosed Nuclei (%),[2],50%
same,Population Tubulin-Different-Phenotype (%),[2],19%
same,Total Cell Count,[2],227
same,Population Apoptotic (%),[3],55%
same,Population Fragmented Nuclei (%),[3],9%
same,Population Hoechst High Intensity Objects (%),[3],13%
same,Population Membrane Permeable-Phenotype (%),[3],1%
same,Population Mitochondria Different-Phenotype (%),[3],100%
same,Population Mitotic Cells (%),[3],44%
same,Population Normal (%),[3],86%
same,Population Pyknosed Nuclei (%),[3],59%
same,Population Tubulin-Different-Phenotype (%),[3],95%
same,Total Cell Count,[3],247
same,Population Apoptotic (%),[4],36%
same,Population Fragmented Nuclei (%),[4],3%
same,Population Healthy Nuclei (%),[4],30%
same,Population Hoechst High Intensity Objects (%),[4],2%
same,Population Membrane Permeable-Phenotype (%),[4],6%
same,Population Mitochondria Different-Phenotype (%),[4],71%
same,Population Mitotic Cells (%),[4],63%
same,Population Normal (%),[4],97%
same,Population Pyknosed Nuclei (%),[4],65%
same,Population Tubulin-Different-Phenotype (%),[4],77%
same,Total Cell Count,[4],259
same,Population Apoptotic (%),[5],45%
same,Population Fragmented Nuclei (%),[5],6%
same,Population Healthy Nuclei (%),[5],60%
same,Population Hoechst High Intensity Objects (%),[5],7%
same,Population Membrane Permeable-Phenotype (%),[5],2%
same,Population Mitochondria Different-Phenotype (%),[5],65%
same,Population Mitotic Cells (%),[5],54%
same,Population Normal (%),[5],92%
same,Population Pyknosed Nuclei (%),[5],33%
same,Population Tubulin-Different-Phenotype (%),[5],37%
same,Total Cell Count,[5],403
same,Population Apoptotic (%),[6],10%
same,Population Healthy Nuclei (%),[6],64%
same,Population Hoechst High Intensity Objects (%),[6],1%
same,Population Membrane Permeable-Phenotype (%),[6],7%
same,Population Mitochondria Different-Phenotype (%),[6],22%
same,Population Mitotic Cells (%),[6],89%
same,Population Normal (%),[6],98%
same,Population Pyknosed Nuclei (%),[6],29%
same,Population Tubulin-Different-Phenotype (%),[6],32%
same,Total Cell Count,[6],314
same,Population Apoptotic (%),[7],69%
same,Population Fragmented Nuclei (%),[7],11%
same,Population Healthy Nuclei (%),[7],32%
same,Population Hoechst High Intensity Objects (%),[7],15%
same,Population Membrane Permeable-Phenotype (%),[7],4%
same,Population Mitochondria Different-Phenotype (%),[7],98%
same,Population Mitotic Cells (%),[7],30%
same,Population Normal (%),[7],84%
same,Population Pyknosed Nuclei (%),[7],55%
same,Population Tubulin-Different-Phenotype (%),[7],80%
same,Total Cell Count,[7],258
same,Population Apoptotic (%),[8],47%
same,Population Fragmented Nuclei (%),[8],2%
same,Population Healthy Nuclei (%),[8],50%
same,Population Hoechst High Intensity Objects (%),[8],5%
same,Population Membrane Permeable-Phenotype (%),[8],3%
same,Population Mitochondria Different-Phenotype (%),[8],80%
same,Population Mitotic Cells (%),[8],52%
same,Population Normal (%),[8],94%
same,Population Pyknosed Nuclei (%),[8],46%
same,Population Tubulin-Different-Phenotype (%),[8],82%
same,Total Cell Count,[8],321
same,Population Apoptotic (%),[9],28%
same,Population Fragmented Nuclei (%),[9],8%
same,Population Healthy Nuclei (%),[9],79%
same,Population Hoechst High Intensity Objects (%),[9],5%
same,Population Membrane Permeable-Phenotype (%),[9],1%
same,Population Mitochondria Different-Phenotype (%),[9],28%
same,Population Mitotic Cells (%),[9],71%
same,Population Normal (%),[9],94%
same,Population Pyknosed Nuclei (%),[9],12%
same,Population Tubulin-Different-Phenotype (%),[9],31%
same,Total Cell Count,[9],701
same,Population Apoptotic (%),[10],11%
same,Population Fragmented Nuclei (%),[10],6%
same,Population Healthy Nuclei (%),[10],81%
same,Population Hoechst High Intensity Objects (%),[10],3%
same,Population Membrane Permeable-Phenotype (%),[10],4%
same,Population Mitochondria Different-Phenotype (%),[10],6%
same,Population Mitotic Cells (%),[10],88%
same,Population Normal (%),[10],97%
same,Population Pyknosed Nuclei (%),[10],11%
same,Population Tubulin-Different-Phenotype (%),[10],22%
same,Total Cell Count,[10],601
same,Population Apoptotic (%),[11],67%
same,Population Fragmented Nuclei (%),[11],14%
same,Population Healthy Nuclei (%),[11],48%
same,Population Hoechst High Intensity Objects (%),[11],14%
same,Population Membrane Permeable-Phenotype (%),[11],0%
same,Population Mitochondria Different-Phenotype (%),[11],84%
same,Population Mitotic Cells (%),[11],32%
same,Population Normal (%),[11],85%
same,Population Pyknosed Nuclei (%),[11],36%
same,Population Tubulin-Different-Phenotype (%),[11],61%
same,Total Cell Count,[11],288
same,Population Apoptotic (%),[12],40%
same,Population Fragmented Nuclei (%),[12],4%
same,Population Healthy Nuclei (%),[12],72%
same,Population Hoechst High Intensity Objects (%),[12],4%
same,Population Membrane Permeable-Phenotype (%),[12],1%
same,Population Mitochondria Different-Phenotype (%),[12],63%
same,Population Mitotic Cells (%),[12],59%
same,Population Normal (%),[12],95%
same,Population Pyknosed Nuclei (%),[12],23%
same,Population Tubulin-Different-Phenotype (%),[12],77%
same,Total Cell Count,[12],435
